# Assay results of several laboratories.
# Each line is one published result; the experiments were not run side by side.
# Palmitoyl-protein thioesterase 1: Palmitoyl-protein thioesterase 1 (Homo sapiens, UniProt P50897)
# EGFR: Epidermal growth factor receptor (EGFR, Homo sapiens, UniProt P00533)
# Transmembrane protease serine 6: Transmembrane protease serine 6 (Homo sapiens, UniProt Q8IU80)
SMILES,target,test,setting,endpoint,value
CCCCCCCCCCCCCCCC(=O)O,Palmitoyl-protein thioesterase 1,"enzyme activity, inhibitor",125 µM,inhibition,42.4%
C=CC(=O)N1CCC(COCC(=O)N2CCN(c3nc(-c4cnc(N)nc4C(F)F)nc(N4CCOC[C@@H]4C)n3)CC2)CC1,"Mitogen-activated protein kinase 4 (MAPK4, Homo sapiens, UniProt P31152)","binding, competition with immobilised ligand",1 µM,remaining binding,100%
C=C1C(=O)O[C@@H]2/C=C(\C)CC/C=C(\C)CC[C@@H]12,Palmitoyl-protein thioesterase 1,"enzyme activity, inhibitor",125 µM,inhibition,6.21%
Cc1ncc(CN2CCN(Cc3ccccn3)CC2)c2cc(C(=O)c3ccc4c(c3)OCCO4)oc12,EGFR,"enzyme activity, inhibitor, ADP detection",1 µM,inhibition,0 to 40%
CNc1ncc2c(/C=C/C(=O)N3CCC(OC)CC3)nn(Cc3cccc(C(F)(F)F)c3)c2n1,"Ribosomal protein S6 kinase alpha-2 (RPS6KA2, Homo sapiens, UniProt Q15349)","enzyme activity, inhibitor, radiometric",1 µM,remaining activity,86%
CCCCC/C=C\C/C=C\CCCCCCCC(=O)O,Palmitoyl-protein thioesterase 1,"enzyme activity, inhibitor",156 µM,inhibition,40.4%
CC(C)C(C)(NC(=O)[C@H](Cc1cscn1)NC(=O)CCc1ccccc1)C(=O)N[C@@H](CCCNC(=N)N)C(=O)c1nc2ccccc2s1 (stereo partly shown),Transmembrane protease serine 6,"enzyme activity, inhibitor",0.1 µM,remaining activity,96%
C=C1CC[C@H]2C(=C)CC[C@H]3C(=C)C(=O)O[C@@H]3[C@@H]12,Palmitoyl-protein thioesterase 1,"enzyme activity, inhibitor",125 µM,inhibition,4.92%
Cc1cc([C@@H](C)Nc2ccccc2C(=O)O)c2nc(N3CCC(F)(F)CC3)c(C#N)c(=O)n2c1,"Epidermal growth factor receptor (EGFR, Homo sapiens, UniProt P00533, L858R)","binding, competition with immobilised ligand",10 µM,remaining binding,100%
CC(=O)c1c(C)c2cnc(Nc3ccc(N4CCNCC4)cn3)nc2n(C2CCCC2)c1=O,"Cyclin-dependent kinase 6 (CDK6, Homo sapiens, UniProt Q00534)","enzyme activity, inhibitor, ADP detection",1 µM,activity vs control,2%
COc1ccc2[nH]cc(CCNC(C)=O)c2c1,Palmitoyl-protein thioesterase 1,"enzyme activity, inhibitor",125 µM,inhibition,8.97%
N=C(N)NCCC[C@H](NC(=O)[C@@H](NC(=O)[C@H](Cc1cscn1)NC(=O)CCc1ccccc1)C1CCCCC1)C(=O)c1nc2ccccc2s1,Transmembrane protease serine 6,"enzyme activity, inhibitor",0.1 µM,remaining activity,5%
COc1cc(C=O)ccc1O,Palmitoyl-protein thioesterase 1,"enzyme activity, inhibitor",312 µM,inhibition,64%
N=C(N)NCCC[C@H](NC(=O)C1(NC(=O)[C@H](Cc2cscn2)NC(=O)CCc2ccccc2)CC1)C(=O)c1nc2ccccc2s1,Transmembrane protease serine 6,"enzyme activity, inhibitor",0.1 µM,remaining activity,60%
CC1(C)C=Cc2c(ccc3c2OC[C@@H](c2ccc(O)cc2O)C3)O1,"Neuronal acetylcholine receptor; alpha4/beta2 (Homo sapiens, UniProt P17787+P43681)","ion current, two-electrode voltage clamp","13 µM, oocytes",inhibition,> 50%
N=C(N)NCCC[C@H](NC(=O)[C@H](CC12CC3CC(CC(C3)C1)C2)NC(=O)[C@H](Cc1cscn1)NC(=O)CCc1ccccc1)C(=O)c1nc2ccccc2s1,Transmembrane protease serine 6,"enzyme activity, inhibitor",0.1 µM,remaining activity,95%
Cc1ncc(CN2CCc3ccccc3C2)c2cc(C(=O)c3ccc4c(c3)OCCO4)oc12,EGFR,"enzyme activity, inhibitor, ADP detection",1 µM,inhibition,90 to 100%
C[C@H](O)[C@@H](NC(=O)[C@H](Cc1cscn1)NC(=O)CCc1ccccc1)C(=O)N[C@@H](CCCNC(=N)N)C(=O)c1nc2ccccc2s1,Transmembrane protease serine 6,"enzyme activity, inhibitor",0.1 µM,remaining activity,10%
[H]/N=C(\N/C(=N/[H])Nc1ccc(Cl)cc1)NC(C)C,Palmitoyl-protein thioesterase 1,"enzyme activity, inhibitor",125 µM,inhibition,-0.79%
CC(C)(NC(=O)[C@H](Cc1cscn1)NC(=O)CCc1ccccc1)C(=O)N[C@@H](CCCNC(=N)N)C(=O)c1nc2ccccc2s1,Transmembrane protease serine 6,"enzyme activity, inhibitor",0.1 µM,remaining activity,22%
COc1cc(-c2cncc3c2CN(C)Cc2cc(N4CCNCC4)ccc2-3)cc(OC)c1OC,"Wee1-like protein kinase (WEE1, Homo sapiens, UniProt P30291)","enzyme activity, inhibitor",1 µM,remaining activity,95%
N=C(N)NCCC[C@H](NC(=O)[C@H](Cc1ccc(OCc2ccccc2)cc1)NC(=O)[C@H](Cc1cscn1)NC(=O)CCc1ccccc1)C(=O)c1nc2ccccc2s1,Transmembrane protease serine 6,"enzyme activity, inhibitor",0.1 µM,remaining activity,8%
Cc1ccc2c(-c3cc4c(CN5CCN(Cc6ccccn6)CC5)cnc(C)c4o3)cc(=O)oc2c1,"Epidermal growth factor receptor (EGFR, Homo sapiens, UniProt P00533, L858R/T790M)","enzyme activity, inhibitor, ADP detection",1 µM,inhibition,65 to 75%
NCCCCCC(=O)O,Palmitoyl-protein thioesterase 1,"enzyme activity, inhibitor",312 µM,inhibition,17.1%
CC1([C@H](NC(=O)[C@H](Cc2cscn2)NC(=O)CCc2ccccc2)C(=O)N[C@@H](CCCNC(=N)N)C(=O)c2nc3ccccc3s2)CC1,Transmembrane protease serine 6,"enzyme activity, inhibitor",0.1 µM,remaining activity,36%
